Source: PubChem BioAssay
Fh CTSL1 inh: cathepsin L1 inhibition, PFM18AAP counter-screen | 0.49% of 300,000 active | recombinant F. hepatica cathepsin L1, Z-Leu-Arg-MCA fluorescence | AID 1906 | inhibition, % at 5.96 µM;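 active = inhibition above the mean of all tested compounds plus 3 SD, set per screening campaign, cut at about 17% in these data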;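 note: 0% = plate median of test compound wells and 100% = 1 µM Z-Phe-Ala-diazomethylketone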
IMP-1 inh: inhibitors of Pseudomonas aeruginosa IMP-1 metallo-beta-lactamase; inhibition, % at 5.6 µM; 0.45% of 290,000 active; purified IMP-1, nitrocefin hydrolysis, epi-absorbance fluorescence; AID 1556;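 active = inhibition above the mean plus 3 SD of all compounds in the same screening run, cut at about 4.5% in these data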;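 note: 0% = IMP-1 with DMSO and 100% = DMSO wells lacking enzyme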
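System: purified IMP-1 / Input: IMP-1 dispensed at 0.2 nM / Medium: 50 mM HEPES pH 7.1, 50 µM ZnSO4, 0.05% Brij 35 / Timing: 15 min enzyme–compound preincubation, then 25 min nitrocefin reaction, 25 °C / Technique: plate fluorescence quenching by hydrolysis product, ex 480/em 530 nm / Repeats: singlicate testing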
VIM-2 inh: blocks Pseudomonas aeruginosa VIM-2 metallo-beta-lactamase; purified VIM-2, nitrocefin hydrolysis, epi-absorbance fluorescence; inhibition, % at 5.6 µM; 0.89% of 290,000 active;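 active = inhibition above the mean of all tested compounds plus 3 SD, cutoff set per screening run, cut at about 7.5% in these data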;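 note: red hydrolysis product quenches plate fluorescence so inhibitors raise well fluorescence; 0% = enzyme with DMSO and 100% = DMSO without enzyme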
M18AAP inhibitor: blocks P. falciparum M18 aspartyl aminopeptidase. inhibition, % at 7.35 µM. recombinant PfM18AAP, H-Glu-NHMec fluorogenic cleavage. 1.2% of 290,000 active. AID 1822;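 active = inhibition above the campaign mean inhibition over all tested compounds plus 3 SD, cut at about 28% in these data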;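 note: 0% = plate median of test compound wells and 100% = 2 mM ZnCl2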
Numbers without * were called inactive; . = not tested or not shown. An excerpt weighted towards active compounds, which were near 2.7% of everything screened.

SMILES	Fh CTSL1 inh	IMP-1 inh	VIM-2 inh	M18AAP inhibitor
S=c1[nH]nc(-c2ccccc2)n1/N=C/c1ccc(Cl)cc1	.	-3	-2	20
C#CCOCCOCCOCCNc1nc(N2CCN(C(=O)[C@H](CCC(=O)O)n3cc(C(N)Cc4ccc(O)cc4)nn3)CC2)nc(N2CCN(C(=O)[C@H](CCC(=O)O)n3cc(C(N)[C@H](C)CC)nn3)CC2)n1 (stereo not given in full)	-4	5.2*	0	16
Nc1nc(SCC(=O)NCCO)nc2sc3c(c12)CCCC3	0	-3	2	-3
O=c1oc2ccc(NS(=O)(=O)c3cccc4cccnc34)cc2s1	-2	-3	-1	31*
Oc1ccc2ccccc2c1/C=N/Nc1nnc(-c2ncc[nH]2)c2ccccc12	8	36*	-4	7
CC(=O)c1ccc(NC(=O)c2cccc(NC(=O)c3ccccc3)c2)cc1	3	7.2*	-1	-1
O=C(O)COc1ccc2c3c(c(=O)oc2c1)CCC3	1	-2	0	4
CC(C)CCNC(=O)COc1ccc2c(c1)C(=O)CC(C)(C)O2	-2	-4	-1	-10
COc1ccccc1NC(=O)CSCc1ccc([N+](=O)[O-])cc1	-3	-2	0	1
CCOc1ccc(-c2ccc(SCC(=O)NC3CCCCC3)nn2)cc1	0	0	-2	-2
C/C(CC(=O)Nc1ccc(Cl)c(C(F)(F)F)c1)=N\NC(N)=S	40*	-4	-4	9
COc1cc(C(c2oc(CO)cc(=O)c2O)c2oc(CO)cc(=O)c2O)cc(OC)c1OC	51*	-3	-1	9
COC(=O)N/N=C/c1ccc(-c2ccccc2Cl)o1	1	0	-1	2
CC(C)[C@@H](C(=O)OCC(=O)Nc1ccc2c(c1)OCO2)N1C(=O)c2ccccc2C1=O	-1	-2	-1	0
COc1cc(/C=N/NC(=O)CNC(=O)c2ccco2)ccc1O	28*	-1	-2	-8
N#CC1(C#N)CC(C=O)=C(N)C1(C#N)CC(=O)c1ccc(F)cc1 (stereo not given)	1	7.5*	-1	7
Cc1oc2c(cc(NS(=O)(=O)c3ccc(F)cc3)c3ccccc32)c1C(=O)O	-2	5.8*	-3	15
CCN(CC)CCCNC(=O)c1cn(CC)c2cc(N3CCN(C(=O)c4ccco4)CC3)c(F)cc2c1=O	6	-3	12*	3
CCN(CC)CCNc1nc(SC)nc2sc3c(c12)CCN(C)C3	-5	0	11*	14
O=C(O)CN1C(=O)/C(=C/c2ccsc2)SC1=S	2	0	3	29*
O=C1NCCN1C(=O)c1cccc(Cl)c1	19*	-2	-3	4
Cc1cc(C)c(S(=O)(=O)NCC(c2ccco2)N2CCc3ccccc3C2)c(C)c1 (stereo not given)	2	.	.	.
Cn1c(C(=O)NCCN2CCOCC2)cc2c(=O)n3ccccc3nc21	4	-1	8.3*	5
O=C(CSc1nnc(Cn2nnc(-c3ccccc3)n2)n1-c1ccccc1)Nc1ccccc1	3	4.7*	-1	9
N#CC1=C(N)C(C#N)(C#N)[C@H](c2ccncc2)[C@H]2CN(C(=O)OCc3ccccc3)CC=C12	19*	-2	0	-3
SMILES	Fh CTSL1 inh	IMP-1 inh	VIM-2 inh	M18AAP inhibitor
COc1ccc(/C=C/C(=O)OCC(=O)c2c(N)n(C)c(=O)n(C)c2=O)cc1	1	-2	-2	-7
Cc1ccc(C2=N/C(=C\c3c(C)nn(-c4ccccc4)c3N3CCCC3)C(=O)O2)cc1	55*	-5	-3	-4
O=C(O)CNC(=S)NCc1ccccc1	-1	-2	-1	-2
CN(C[C@H](Cc1ccccc1)N(C[C@H](c1ccccc1)N(CCc1ccccc1)N=O)N=O)N=O	2	1	0	-9
COC(=O)c1nc2cc(C)ccn2c1F	-4	-1	1	4
CC(=O)Nc1cccc(NC(=O)C(C)N2c3cccc4cccc(c34)S2(=O)=O)c1 (stereo not given)	0	-2	-4	-1
Cc1cc(C(=O)c2ccccc2)c(NC(=O)CCl)s1	18*	1	4	19
CC1(c2ccc(Cl)cc2Cl)NC(=O)N(CC(=O)Nc2ccc3[nH]c(=O)[nH]c3c2)C1=O (stereo not given)	3	.	.	.
COc1cc(/C=N/Nc2ncnc3sc4c(c23)CCC4)ccc1O	.	-1	10*	19
Cc1cc(C)n(-c2ccc(C(=O)OCC(=O)c3ccc(Br)s3)cc2)n1	2	9.1*	4	-8
Oc1cccc(C(=S)N2CCN(Cc3ccccc3)CC2)c1	1	-1	-2	29*
CCN(CC)CCCN(Cc1cc2cc(OC)c(OC)cc2[nH]c1=O)C(=O)Nc1ccccc1	3	-2	7.9*	9
CCN1CCN(CC(=O)Nc2c(OC)cccc2OC)CC1	-4	5.5*	-3	6
CCOC(=O)C(=O)N/N=C(/c1ccccc1)c1ccc(OC)cc1	-2	-3	-3	11
Cc1nc2c(sc(=S)n2Cc2ccco2)c(=O)n1CC(=O)Nc1ccccc1	6	1	-1	15
Cc1nc2sc(-c3ccccc3)cc2c(=O)n1/N=C/N(C)C	-3	-2	-3	0
CCOC(=O)C(C)Sc1nnc2c3ccccc3n(C)c2n1 (stereo not given)	4	-5	8.8*	7
NC(=S)N/N=C\c1c(OCc2ccccc2Cl)ccc2ccccc12	30*	-3	-5	4
COc1ccc(CC(=O)Nc2ccc(C(C)=O)cc2)cc1	-5	8.0*	2	-4
O=C(Nc1cccnc1)c1ccc2snnc2c1	-1	-4	-5	-22
Cc1ccc(NC(=O)CCNS(=O)(=O)c2ccc(Br)cc2)cc1S(=O)(=O)N1CCOCC1	0	.	.	.
CCOC(=O)Nc1cccc(OCC(=O)Nc2ccccc2OCC)c1	30*	-1	1	0
CCC(=O)Nc1ccc(N2CCN(Cc3ccccc3)CC2)cc1	0	-1	0	3
CCOc1ccc(-c2c(C#N)c(N)nc3c2c(=O)n(C)c(=O)n3C)cc1OC	7	7.6*	-2	3
O=C1C=C(N2CCOCC2)c2ccccc2C1=O	112*	-2	0	6
